Test results published in ChEMBL document CHEMBL1250436, “Evaluation of N-substitution in 6,7-benzomorphan compounds” (Bioorg Med Chem, 2010).

Assays:
Mu-type opioid receptor [1] = target: Mu-type opioid receptor (Rattus norvegicus, UniProt P33535); assay: Displacement of [3H]DAMGO from Sprague-Dawley rat mu opioid receptor by liquid scintillation counting
[2] = target: Delta-type opioid receptor (Rattus norvegicus, UniProt P33533); assay: Displacement of [3H]DPDPE from Sprague-Dawley rat delta opioid receptor by liquid scintillation counting
Delta-type opioid receptor (Rattus norvegicus, UniProt P33533), sequence (P33533 whole entry): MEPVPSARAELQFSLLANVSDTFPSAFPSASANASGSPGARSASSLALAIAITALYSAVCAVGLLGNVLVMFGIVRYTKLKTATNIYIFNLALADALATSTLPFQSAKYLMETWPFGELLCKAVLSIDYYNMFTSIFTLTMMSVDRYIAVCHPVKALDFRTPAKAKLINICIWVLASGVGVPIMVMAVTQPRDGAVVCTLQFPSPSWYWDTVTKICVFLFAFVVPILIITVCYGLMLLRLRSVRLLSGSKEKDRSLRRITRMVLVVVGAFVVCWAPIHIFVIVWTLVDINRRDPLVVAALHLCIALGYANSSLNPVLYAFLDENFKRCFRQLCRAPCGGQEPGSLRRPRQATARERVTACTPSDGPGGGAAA

[3] = target: Kappa-type opioid receptor (Cavia porcellus, UniProt P41144); assay: Displacement of [3H]U69593 from […] kappa opioid receptor in guinea pig cerebella by liquid scintillation counting
Kappa-type opioid receptor, sequence (P41144 whole entry): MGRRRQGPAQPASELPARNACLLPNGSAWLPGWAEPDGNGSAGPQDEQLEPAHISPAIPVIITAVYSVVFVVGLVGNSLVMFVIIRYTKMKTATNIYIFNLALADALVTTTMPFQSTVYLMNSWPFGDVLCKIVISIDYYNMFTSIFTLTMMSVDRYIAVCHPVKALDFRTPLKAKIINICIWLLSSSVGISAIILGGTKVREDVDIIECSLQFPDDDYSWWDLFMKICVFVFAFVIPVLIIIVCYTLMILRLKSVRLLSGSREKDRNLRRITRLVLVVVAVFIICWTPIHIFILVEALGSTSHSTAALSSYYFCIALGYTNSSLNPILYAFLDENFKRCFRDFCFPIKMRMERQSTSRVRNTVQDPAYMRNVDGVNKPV

[4] = Selectivity ratio of Ki for kappa opioid receptor in guinea pig cerebella to Ki for mu opioid receptor in Sprague-Dawley rat brain
Rattus norvegicus [5] = species: Rattus norvegicus; assay: Selectivity ratio of Ki for delta opioid receptor in Sprague-Dawley rat brain to Ki for mu opioid receptor in Sprague-Dawley rat brain
Rattus norvegicus [6] = assay: Antinociceptive activity in sc dosed Sprague-Dawley rat assessed as thermal-stimulus-induced tail flick latency after 100 mins; format: functional
How it was run: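 Male Sprague–Dawley rats (180–200 g) habituated the day before. Radiant-heat IR on lower third of tail. Basal latency 3–4 s, mean of three readings 5 min apart. Cut-off 10 s. Compound given sc, and latencies read at 20, 40, 60, 80 and 100 min. Blinded. ED50 from linear regression of dose–effect, with 95% confidence limits.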

Mu-type opioid receptor [7] = target: T1, Mu-type opioid receptor (Homo sapiens, UniProt P35372); assay: Agonist activity at mu opioid expressed in HEK293 cells assessed as inhibition of forskolin-stimulated cAMP accumulation; format: functional, cell-based
T1 sequence (P35372 whole entry): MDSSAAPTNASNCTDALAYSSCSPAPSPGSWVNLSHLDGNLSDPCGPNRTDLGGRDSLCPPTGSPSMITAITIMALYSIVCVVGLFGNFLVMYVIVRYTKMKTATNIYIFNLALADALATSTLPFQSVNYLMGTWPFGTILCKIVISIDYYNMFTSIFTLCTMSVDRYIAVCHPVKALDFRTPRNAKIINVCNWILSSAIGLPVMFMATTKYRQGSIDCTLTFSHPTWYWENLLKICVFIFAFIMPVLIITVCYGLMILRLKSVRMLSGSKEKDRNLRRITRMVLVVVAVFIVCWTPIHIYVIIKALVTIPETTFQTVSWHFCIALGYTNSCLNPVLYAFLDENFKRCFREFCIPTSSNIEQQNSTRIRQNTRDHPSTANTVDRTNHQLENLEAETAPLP

[8] = target: T2, Delta-type opioid receptor (Homo sapiens, UniProt P41143); assay: Agonist activity at delta opioid expressed in HEK293 cells assessed as inhibition of forskolin-stimulated cAMP accumulation; format: functional, cell-based
T2 sequence (P41143 whole entry): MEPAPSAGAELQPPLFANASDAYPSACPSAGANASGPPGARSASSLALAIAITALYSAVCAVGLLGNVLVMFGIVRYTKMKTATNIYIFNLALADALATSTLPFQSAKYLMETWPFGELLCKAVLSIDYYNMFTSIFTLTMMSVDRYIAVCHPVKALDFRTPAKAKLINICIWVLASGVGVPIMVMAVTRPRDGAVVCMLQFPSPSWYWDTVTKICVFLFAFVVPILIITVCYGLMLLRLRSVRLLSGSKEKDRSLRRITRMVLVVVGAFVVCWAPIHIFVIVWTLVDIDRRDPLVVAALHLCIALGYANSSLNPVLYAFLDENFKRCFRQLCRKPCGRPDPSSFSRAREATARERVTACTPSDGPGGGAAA

Mu-type opioid receptor [9] = target: T1, Mu-type opioid receptor; assay: Agonist activity at mu opioid expressed in HEK293 cells assessed as inhibition of forskolin-stimulated cAMP accumulation at 1 pM to 10 uM relative to control; format: functional, cell-based
[10] = target: T2, Delta-type opioid receptor; assay: Agonist activity at delta opioid expressed in HEK293 cells assessed as inhibition of forskolin-stimulated cAMP accumulation at 1 pM to 10 uM relative to control; format: functional, cell-based

Mu-type opioid receptor (Rattus norvegicus, UniProt P33535), sequence (P33535 whole entry): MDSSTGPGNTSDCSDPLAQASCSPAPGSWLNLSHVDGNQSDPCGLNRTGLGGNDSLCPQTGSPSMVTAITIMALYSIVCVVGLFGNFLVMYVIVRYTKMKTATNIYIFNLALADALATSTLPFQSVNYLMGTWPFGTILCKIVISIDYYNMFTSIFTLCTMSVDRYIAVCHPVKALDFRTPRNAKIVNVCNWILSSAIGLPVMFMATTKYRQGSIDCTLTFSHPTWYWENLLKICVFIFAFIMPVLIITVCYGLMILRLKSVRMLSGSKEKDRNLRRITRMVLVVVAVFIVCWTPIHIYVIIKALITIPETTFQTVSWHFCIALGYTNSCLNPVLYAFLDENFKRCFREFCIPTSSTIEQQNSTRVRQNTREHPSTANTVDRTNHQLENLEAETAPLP

`C[C@H]1CN(CCC(=O)NCC2CCCCC2)[C@@H]2Cc3ccc(O)cc3[C@]1(C)C2` showed a Ki (Mu-type opioid receptor [1]) of 107 nM, a Ki [2] of over 5000 nM and a Ki [3] of 134 nM. The Ratio Ki [4] was 1.2 and the Ratio Ki (Rattus norvegicus [5]) was over 46.7.
In the case of `C[C@H]1CN(CC(=O)Nc2ccccc2)[C@@H]2Cc3ccc(O)cc3[C@]1(C)C2`, the Ki (Mu-type opioid receptor [1]) is reported as 722 nM, the Ki [2] is reported as over 5000 nM and the Ki [3] is reported as over 5000 nM. For the same compound, the Ratio Ki [4] was over 6.9 and the Ratio Ki (Rattus norvegicus [5]) was over 6.9.
`C[C@H]1CN(CC(=O)NC2CCCCC2)[C@@H]2Cc3ccc(O)cc3[C@]1(C)C2` showed a Ki (Mu-type opioid receptor [1]) of 2930 nM, a Ki [2] of over 5000 nM and a Ki [3] of 612 nM. It also gave a Ratio Ki [4] of 0.2 and a Ratio Ki (Rattus norvegicus [5]) of over 1.7.
Compound `C[C@H]1CN(CC(=O)N(C)c2ccccc2)[C@@H]2Cc3ccc(O)cc3[C@]1(C)C2` has a Ki (Mu-type opioid receptor [1]) of 1370 nM, a Ki [2] of over 5000 nM and a Ki [3] of 339 nM. It also gave a Ratio Ki [4] of 0.24 and a Ratio Ki (Rattus norvegicus [5]) of over 3.6.
`CN1CC[C@]23c4c5ccc(O)c4O[C@H]2[C@@H](O)C=C[C@H]3[C@H]1C5` [MORPHINE] gave an ED50 (Rattus norvegicus [6]) of 2.7 mg/kg.
Compound `C[C@@H](NC(=O)[C@@H](N)Cc1ccc(O)cc1)C(=O)NCC(=O)N(C)[C@@H](Cc1ccccc1)C(=O)NCCO` [DAMGO] has a Ki [2] of 2670 nM and a Ki [3] of over 5000 nM.
Compound `CCN(C(=O)CN1C[C@H](C)[C@@]2(C)C[C@H]1Cc1ccc(O)cc12)c1ccccc1` has a Ki (Mu-type opioid receptor [1]) of 1120 nM, a Ki [2] of over 5000 nM and a Ki [3] of 335 nM. It also gave a Ratio Ki [4] of 0.29 and a Ratio Ki (Rattus norvegicus [5]) of over 4.4.
Compound `C[C@H]1CN(CCC(=O)Nc2ccccc2)[C@@H]2Cc3ccc(O)cc3[C@]1(C)C2` has a Ki (Mu-type opioid receptor [1]) of 0.83 nM, a Ki [2] of 29.1 nM and a Ki [3] of 110 nM. It also gave a Ratio Ki [4] of 132, a Ratio Ki (Rattus norvegicus [5]) of 33.8 and an IC50 (Mu-type opioid receptor [7]) of 4.8 nM. For the same compound, the IC50 [8] was 12 nM, the Imax (Mu-type opioid receptor [9]) was 73% and the Imax [10] was 83%. It also gave an ED50 (Rattus norvegicus [6]) of 2.03 mg/kg.
Compound `C[C@H]1CN(CCC(=O)N(C)c2ccccc2)[C@@H]2Cc3ccc(O)cc3[C@]1(C)C2` has a Ki (Mu-type opioid receptor [1]) of 65 nM, a Ki [2] of over 5000 nM and a Ki [3] of 261 nM. The Ratio Ki [4] was 4 and the Ratio Ki (Rattus norvegicus [5]) was over 76.9.
With `C[C@H]1CN(CCC(=O)NCc2ccccc2)[C@@H]2Cc3ccc(O)cc3[C@]1(C)C2` the Ki (Mu-type opioid receptor [1]) was 105 nM, the Ki [2] was over 5000 nM and the Ki [3] was 237 nM. The Ratio Ki [4] was 2.2 and the Ratio Ki (Rattus norvegicus [5]) was over 47.6.
Work on `CCN(C(=O)CCN1C[C@H](C)[C@@]2(C)C[C@H]1Cc1ccc(O)cc12)c1ccccc1` yielded a Ki (Mu-type opioid receptor [1]) of 136 nM, a Ki [2] of over 5000 nM and a Ki [3] of 70 nM. It also gave a Ratio Ki [4] of 0.51 and a Ratio Ki (Rattus norvegicus [5]) of over 36.7.
`C[C@H]1CN(CCC(=O)NC2CCCCC2)[C@@H]2Cc3ccc(O)cc3[C@]1(C)C2` showed a Ki (Mu-type opioid receptor [1]) of 56 nM, a Ki [2] of over 5000 nM and a Ki [3] of 501 nM. It also gave a Ratio Ki [4] of 8.9 and a Ratio Ki (Rattus norvegicus [5]) of over 89.2.
`C[C@H]1CN(CCC(=O)NC(C)(C)C)[C@@H]2Cc3ccc(O)cc3[C@]1(C)C2` gave a Ki (Mu-type opioid receptor [1]) of 372 nM, a Ki [2] of over 5000 nM and a Ki [3] of 422 nM. For the same compound, the Ratio Ki [4] was 1.1 and the Ratio Ki (Rattus norvegicus [5]) was over 13.4.
